Results taken from publication PMC10629916 (Journal of Food and Drug Analysis, 2023).

Columns and labels:
[1] = Stability test of the 2 analytes in rat plasma; format: in vitro ADME
Procedure, shortened: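 Rat plasma QC samples at low, middle and high levels were assayed in triplicate. They were MeOH-precipitated (1:3), spun at 4500 rpm and 4 °C for 10 min, dried and redissolved in MeOH. The processed samples were held in the autosampler for 12 h and then quantified by UPLC-MS/MS against oxacillin internal standard. Samples counted as stable if bias was within ±15% of nominal.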

[2] = format: in vivo, Male Wistar Rats; conditions: male, Wistar, rat, plasma, po, 800 mg/kg
Procedure, shortened: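 Male Wistar rats (200–250 g) dosed orally with the prescription extract at 800 mg/kg. Plasma was stored at −80 °C, then precipitated with MeOH (1:3). Analysis was by UPLC-MS/MS MRM with oxacillin as internal standard. Parameters came from noncompartmental analysis, reported as mean ± SD.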

[3] = Normal temperature (auto-sampler 12 h), nominal conc 15.62 ng/mL
[4] = Normal temperature (auto-sampler 12 h), nominal conc 31.25 ng/mL
[5] = −80 (storage at −80 °C), nominal conc 15.62 ng/mL
[6] = −80 (storage at −80 °C), nominal conc 31.25 ng/mL
[7] = −80 FT (three freeze–thaw cycles), nominal conc 15.62 ng/mL
[8] = −80 FT (three freeze–thaw cycles), nominal conc 31.25 ng/mL

- Accuracy (RE, %) [1, 3]: 11.32%
- Observed [1, 3]: 17.94 ± 0.15
- Accuracy (RE, %) [1, 4]: −2.84%
- Observed [1, 4]: 31.04 ± 0.22
- Accuracy (RE, %) ([1]; −80 (storage at −80 °C), nominal conc 0.48 ng/mL): −1.48%
- Accuracy (RE, %) [1, 5]: 9.87%
- Observed [1, 5]: 17.94 ± 0.15
- Accuracy (RE, %) [1, 6]: −3.53%
- Observed [1, 6]: 31.04 ± 0.22
- Accuracy (RE, %) ([1]; −80 FT (three freeze–thaw cycles), nominal conc 0.48 ng/mL): −3.82%
- Accuracy (RE, %) [1, 7]: 12.58%
- Observed [1, 7]: 17.94 ± 0.15
- Accuracy (RE, %) [1, 8]: −3.1%
- Observed [1, 8]: 31.04 ± 0.22
- AUC(0-inf) [2]: 20.2 ± 11.9 ng·h/mL
- AUC(0-t) [2]: 11 ± 5.91 ng·h/mL
- Cmax [2]: 3.29 ± 1.63 ng/mL
- MRT inf [2]: 8.22 ± 2.65 h
- Tmax [2]: 1.01 ± 1.22 h
- half-life [2]: 4.76 ± 1.76 h
Compound: C[C@@H]1O[C@@H](OC[C@H]2O[C@@H](Oc3cc(O)c4c(c3)O[C@H](c3ccc(O)cc3)CC4=O)[C@H](O)[C@@H](O)[C@@H]2O)[C@H](O)[C@H](O)[C@H]1O [Narirutin]
